Drawing on ChEMBL document CHEMBL5674884, “Ezh2 inhibition in Kras-driven lung cancer amplifies inflammation and associated vulnerabilities” (J Exp Med, 2018), this text covers Activity and inhibition for three compounds.

The source made the active and inactive calls. The rule behind the calls is not given here.

Experiment [1] concerns NSCLC. The experiment in a line: Induction of cell cycle arrest in mouse NSCLC cell infected with dox-inducible EZH2 shRNA assessed as accumulation of cells at G0/G1 phase at 100 nM in presence of […] by FACS analysis. The format is functional, cell-based. In short, it runs like this: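 Kras G12D/+;Trp53-/- cells carrying dox-inducible EZH2 shRNA treated with or without dox and 100 nM GSK343 for 3 d. Cells then pulsed 45 min with 10 uM BrdU and stained with anti-BrdU-FITC and propidium iodide (5 ug/ml) with RNaseA, then analyzed by FACS. Three independent experiments; Student's t test.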

The test system of experiment [2] is NSCLC. In words: Inhibition of colony formation in mouse NSCLC cell expressing Kras G12D/+ at 100 nM. The format is functional, cell-based. The essentials:
(§1)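 Kras G12D/+;Trp53-/- cells treated with 100 nM GSK343 or GSK669 for 5 d, with or without dox, then replated at 250 or 500 cells per well for colony formation under continued treatment. Cell numbers taken relative to controls; colony size quantified automatically. Three independent experiments.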

In experiment [3] the test system is NSCLC. In words: Antiproliferative activity in mouse NSCLC cell expressing Kras G12D/+ assessed reduction in cell viability at 100 nM. Type of experiment: functional, cell-based. In short, it runs like this: as §1
For experiment [4], the target named is Histone-lysine N-methyltransferase EZH2 (Mus musculus) (UniProt Q61188). In words: Inhibition of Ezh2 in mouse NSCLC cells expressing Kras G12D/+ assessed down-regulation of H3K27me3 level at 100 nM for 120 hrs by Immunoblot analysis. Type of experiment: cell-based.
Experiment [5] shares this target. In words: Inhibition of Ezh2 in mouse NSCLC cells at 100 nM in presence of […] by immunoblot analysis. The format is cell-based.
Experiment [6] shares this target. In words: Inhibition of Ezh2 in mouse NSCLC cells infected with dox-inducible EZH2 shRNA assessed vinculin expression at 100 nM in presence of […] by immunoblot analysis. Type of experiment: cell-based.
For experiment [7], the system named is NSCLC. The experiment in a line: Antitumor activity in KrasG12D/+ harbouring mouse NSCLC cells xenografted in BALB/c nude mouse assessed as reduced tumor progression. Type of experiment: functional. Conditions: dose 50.0 mg/kg, route iv.
Experiment [8] has as its system A549. The experiment in a line: Reversal of GSK126 dependent antiinflammatory activity in human A549 cells assessed as decrease in Il1ra level by qRT-PCR analysis. Type of experiment: functional, cell-based.
Experiment [9] has as its system A549. In words: Reversal of GSK126 dependent antiinflammatory activity in human A549 cells assessed as decrease in Irak1 level by qRT-PCR analysis. The format is functional, cell-based.
Experiment [10] has as its system A549. In words: Reversal of GSK126 dependent antiinflammatory activity in human A549 cells assessed as decrease in IL-6 level by qRT-PCR analysis. The format is functional, cell-based.
The test system of experiment [11] is A549. In words: Reversal of GSK126 dependent antiinflammatory activity in human A549 cells assessed as decrease in Ccl2 level by qRT-PCR analysis. Type of experiment: functional, cell-based.

Histone-lysine N-methyltransferase EZH2 (Mus musculus), sequence (Q61188 whole entry): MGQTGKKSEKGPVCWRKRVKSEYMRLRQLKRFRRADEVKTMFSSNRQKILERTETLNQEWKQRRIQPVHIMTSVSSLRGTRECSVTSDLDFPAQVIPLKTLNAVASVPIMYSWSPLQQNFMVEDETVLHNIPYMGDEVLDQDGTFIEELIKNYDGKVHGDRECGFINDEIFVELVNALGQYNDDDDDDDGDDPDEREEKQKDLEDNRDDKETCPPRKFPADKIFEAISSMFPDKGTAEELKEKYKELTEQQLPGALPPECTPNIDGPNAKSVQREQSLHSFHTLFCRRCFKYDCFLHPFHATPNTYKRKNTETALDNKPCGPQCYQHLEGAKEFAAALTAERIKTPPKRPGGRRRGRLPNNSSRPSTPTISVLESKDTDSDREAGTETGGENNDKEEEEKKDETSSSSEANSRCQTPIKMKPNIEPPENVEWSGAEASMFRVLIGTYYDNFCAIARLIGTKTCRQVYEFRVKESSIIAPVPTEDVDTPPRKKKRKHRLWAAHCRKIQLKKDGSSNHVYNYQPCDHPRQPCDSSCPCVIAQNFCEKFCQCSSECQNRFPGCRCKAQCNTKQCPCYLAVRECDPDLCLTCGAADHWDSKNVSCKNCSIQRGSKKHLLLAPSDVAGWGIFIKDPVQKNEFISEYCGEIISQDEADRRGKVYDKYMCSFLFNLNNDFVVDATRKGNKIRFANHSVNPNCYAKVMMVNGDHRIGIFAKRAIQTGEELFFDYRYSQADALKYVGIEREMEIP

Regarding `CCCc1cc(C)[nH]c(=O)c1CNC(=O)c1cc(-c2ccnc(N3CCN(C)CC3)c2)cc2c1cnn2C(C)C`, the result in [1] and in experiment [3] was Active. Also, the inhibition result in experiment [2], in [4], in [5] and in experiment [6] was “Active” in each case.
Turning to `CC(C)C[C@H](NC(=O)[C@H](Cc1ccccc1)NC(=O)c1cnccn1)B(O)O`, the result in experiment [7] was inactive.
For the compound `CC(C)(C)c1cnc(CSc2cnc(NC(=O)C3CCNCC3)s2)o1`, the result in [8], in [9], in experiment [10] and in experiment [11] was Active.
